Here are results for 30 compounds from ChEMBL document CHEMBL1127050, “Tyrosine kinase inhibitors. 1. Structure-activity relationships for inhibition of epidermal growth factor receptor tyrosine kinase activity by 2,3-dihydro-2-thioxo-1H-indole-3-alkanoic acids and 2,2'-dithiobis(1H-indole-3-alkanoic acids)” (J Med Chem, 1993).

Test [1] has as its target Epidermal growth factor receptor (Homo sapiens, UniProt P00533). The experiment in a line: Inhibition of EGF-stimulated EGFR tyrosine kinase activity using plasma membrane vesicles shed from cultured human A431 carcinoma cells. It counts as functional, cell-based, A-431. In outline:
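EGFR source: A431 shed membrane vesicles, solubilized in 4% Triton X-100/10% glycerol, 10 μg total protein per reaction. Final buffer: 20 mM HEPES pH 7.4, 15 mM MgCl₂, 4 mM MnCl₂, 0.02% BSA, 5 μM ATP with [γ-³²P]ATP, Glu:Ala:Tyr (6:3:1) copolymer substrate, 250 ng EGF. Run 10 min at room temperature, stopped with cold TCA/pyrophosphate. Filter-bound ³²P counted. IC50 is 50% reduction of incorporation. Autophosphorylation controls included.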

The test system of a further test is Swiss 3T3 (Mus musculus). The experiment in a line: Inhibition of Swiss 3T3 mouse fibroblast proliferation.

A value given as a limit tells only on which side of the number the result lay.

Chain of Epidermal growth factor receptor (P00533 whole entry): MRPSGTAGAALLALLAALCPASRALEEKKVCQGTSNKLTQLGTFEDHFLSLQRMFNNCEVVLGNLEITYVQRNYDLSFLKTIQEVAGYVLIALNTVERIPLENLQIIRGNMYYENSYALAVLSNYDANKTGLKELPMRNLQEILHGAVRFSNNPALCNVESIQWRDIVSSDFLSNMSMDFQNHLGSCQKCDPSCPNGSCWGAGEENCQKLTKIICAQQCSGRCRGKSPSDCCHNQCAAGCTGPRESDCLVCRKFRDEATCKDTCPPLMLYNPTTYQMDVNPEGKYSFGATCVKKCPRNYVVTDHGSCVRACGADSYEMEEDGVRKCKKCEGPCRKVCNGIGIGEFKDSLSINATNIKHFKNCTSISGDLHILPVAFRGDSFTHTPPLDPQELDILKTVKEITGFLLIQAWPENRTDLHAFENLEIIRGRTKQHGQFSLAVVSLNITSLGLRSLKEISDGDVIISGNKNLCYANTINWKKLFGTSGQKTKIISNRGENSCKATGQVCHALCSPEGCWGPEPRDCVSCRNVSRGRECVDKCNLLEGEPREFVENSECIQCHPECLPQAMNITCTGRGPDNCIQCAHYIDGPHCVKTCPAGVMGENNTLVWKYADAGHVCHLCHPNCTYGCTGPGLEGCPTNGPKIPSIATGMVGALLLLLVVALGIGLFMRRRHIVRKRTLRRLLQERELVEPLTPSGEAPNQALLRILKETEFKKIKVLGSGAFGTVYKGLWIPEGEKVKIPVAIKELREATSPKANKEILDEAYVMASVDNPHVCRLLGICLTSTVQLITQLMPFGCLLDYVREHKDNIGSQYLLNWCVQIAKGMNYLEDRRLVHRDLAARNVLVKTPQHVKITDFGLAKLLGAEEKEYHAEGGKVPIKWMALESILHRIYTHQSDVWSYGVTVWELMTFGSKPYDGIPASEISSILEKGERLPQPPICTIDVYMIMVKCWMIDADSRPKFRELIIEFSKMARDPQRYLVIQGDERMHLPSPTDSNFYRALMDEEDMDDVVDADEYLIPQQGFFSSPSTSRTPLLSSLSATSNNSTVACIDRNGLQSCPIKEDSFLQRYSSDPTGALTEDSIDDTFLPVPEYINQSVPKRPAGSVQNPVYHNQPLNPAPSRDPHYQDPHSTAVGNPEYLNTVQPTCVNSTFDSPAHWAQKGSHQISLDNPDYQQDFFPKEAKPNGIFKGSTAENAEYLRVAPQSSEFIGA

As a reminder, the IC50 is the concentration needed to halve the response being measured. A lower IC50 goes with inhibition by little substance. On to `O=C(O)CCC1C(S)=Nc2ccccc21` (centres undefined), for which the IC50 is 1.62 µM in test [1] and 64 µM in the test on Swiss 3T3 (Mus musculus).

With `COC(=O)CCN1C(=S)C(CCC(=O)OC)(CCC(=O)OC)c2ccccc21`, the IC50 in test [1] was greater than 100 µM.

As for `COC(=O)CCC1C(S)=Nc2ccccc21` (centres undefined), the concentration for half-maximal inhibition (IC50) in test [1] was greater than 100 µM; with Swiss 3T3 (Mus musculus), 16 µM.

For `CN1C(=S)C(CCC(=O)O)c2ccccc21` (centres undefined), the IC50 in test [1] stood at 6.7 µM.

On to `COC(=O)CCC1C(=S)N(C)c2ccccc21` (centres undefined), for which, in test [1], the IC50 is greater than 100 µM.

On to `COC(=O)Cc1c(Sc2c(CC(=O)OC)c3ccccc3n2C)n(C)c2ccccc12`, for which the IC50 in test [1] was greater than 100 µM.

Turning to `COC(=O)CC1C(=S)Nc2ccccc21` (centres undefined), the IC50 in test [1] worked out at 100 µM.

For `COC(=O)CCC1(CCC(=O)OC)C(=S)Nc2ccccc21`, the IC50 in test [1] is greater than 100 µM.

`COC(=O)CCCC1C(=S)Nc2ccccc21` (centres undefined) had an IC50 in test [1] greater than 100 µM.

As for `COC(=O)CCc1c(SSc2c(CCC(=O)OC)c3ccccc3n2C)n(C)c2ccccc12`, the IC50 in test [1] was greater than 100 µM; in the test with Swiss 3T3 (Mus musculus) it was 5.2 µM.

For the compound `CN1C(=S)C(CC(=O)O)c2ccccc21` (centres undefined), the IC50 in test [1] was greater than 100 µM.

`COC(=O)CCCc1c(SSc2c(CCCC(=O)OC)c3ccccc3n2C)n(C)c2ccccc12`: the IC50 in test [1] was greater than 100 µM; in the test on Swiss 3T3 (Mus musculus), 1.8 µM.

`O=C(O)Cc1c(SSc2[nH]c3ccccc3c2CC(=O)O)[nH]c2ccccc12`: the IC50 in test [1] is 10.2 µM; with Swiss 3T3 (Mus musculus), greater than 50 µM.

`COC(=O)CCCc1c(SSc2[nH]c3ccccc3c2CCCC(=O)OC)[nH]c2ccccc12` displayed an IC50 in test [1] greater than 100 µM.

Regarding `COC(=O)Cc1c(SSSc2[nH]c3ccccc3c2CC(=O)OC)[nH]c2ccccc12`, the IC50 in test [1] was found to be 35 µM; in the test on Swiss 3T3 (Mus musculus), 1 µM.

With `O=C(O)CCc1c(SSc2[nH]c3ccccc3c2CCC(=O)O)[nH]c2ccccc12`, the IC50 in test [1] was determined as 4.2 µM; in the test on Swiss 3T3 (Mus musculus), 59 µM.

Take `COC(=O)CCc1c(SSc2[nH]c3ccccc3c2CCC(=O)OC)[nH]c2ccccc12`: the IC50 in test [1] was found to be 21 µM; in the test on Swiss 3T3 (Mus musculus), 7.4 µM.

Compound `O=C(O)Cc1c(SSSc2[nH]c3ccccc3c2CC(=O)O)[nH]c2ccccc12` showed an IC50 in the test with Swiss 3T3 (Mus musculus) of 8 µM.

In turn, `COC(=O)CC1C(=S)N(C)c2ccccc21` (centres undefined) registered an IC50 in test [1] greater than 100 µM.

The compound `Cc1cccc2c(CCC(=O)O)c(SSc3[nH]c4c(C)cccc4c3CCC(=O)O)[nH]c12` registered an IC50 in test [1] of 1.5 µM.

In the case of `O=C(O)CCC1(CCC(=O)O)C(=S)Nc2ccccc21`, the IC50 in test [1] was greater than 100 µM.

Regarding `CN1C(=S)C(CCCC(=O)O)c2ccccc21` (centres undefined), the IC50 in test [1] is greater than 100 µM.

With `Cc1ccc2[nH]c(SSc3[nH]c4ccc(C)cc4c3CCC(=O)O)c(CCC(=O)O)c2c1`, in the test with Swiss 3T3 (Mus musculus), the IC50 is greater than 50 µM.

Take `COC(=O)Cc1c(SSc2c(CC(=O)OC)c3ccccc3n2C)n(C)c2ccccc12`: the IC50 in test [1] was found to be 33 µM.

Turning to `COC(=O)Cc1c(SSc2[nH]c3ccccc3c2CC(=O)OC)[nH]c2ccccc12`, the IC50 in the test on Swiss 3T3 (Mus musculus) is 2.3 µM.

`Cn1c(SSc2c(CC(=O)O)c3ccccc3n2C)c(CC(=O)O)c2ccccc21`: the IC50 in test [1] was 53 µM; in the test with Swiss 3T3 (Mus musculus), 36 µM.

In test [1], `Cn1c(SSc2c(CCC(=O)O)c3ccccc3n2C)c(CCC(=O)O)c2ccccc21` registered an IC50 of 3.1 µM.

Take `COC(=O)CCCC1C(=S)N(C)c2ccccc21` (centres undefined): the IC50 in test [1] was greater than 100 µM.

In test [1], `O=C(O)CCCC1C(=S)Nc2ccccc21` (centres undefined) showed an IC50 of 6.7 µM.

Turning to `O=CN/C=C/c1cc(O)ccc1O` [ERBSTATIN], in test [1], the IC50 was 2 µM.
